# Bioassay records (PubChem)
# PKA-R1A act = PKA-R1A complex activation; P00514+P68181; PKA-R1A dissociation, Cy5-IP20 fluorescence polarization; scaled: DMSO 0%, 113 µM cGMP 100%; activation, % at 11.4 µM; 340,000 compounds, 0.083% hits; AID 504707;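 active means percent activation above the mean of all tested compounds plus 3 SD, cut at about 19% in these data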;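 further: higher means more PKAc released from R1A so a rise in polarization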
# PKA-R2B activ = PKA-R2B complex activation | P22694+P31323 | PKA-R2B holoenzyme dissociation, Cy5-IP20 fluorescence polarization; R2B truncated from residue 108, S112A mutant; 0% DMSO only, 100% 113 µM cGMP | AID 504700 | activation, % at 11.4 µM | 340,000 compounds, 0.079% hits;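 active means activation above a cutoff set at the mean over all compounds plus 3 SD, cut at about 18% in these data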;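 further: higher means more holoenzyme dissociation and a rise in polarization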
# Target sequence (P31323 whole entry, looked up, other chains not shown, the tested form may be a part): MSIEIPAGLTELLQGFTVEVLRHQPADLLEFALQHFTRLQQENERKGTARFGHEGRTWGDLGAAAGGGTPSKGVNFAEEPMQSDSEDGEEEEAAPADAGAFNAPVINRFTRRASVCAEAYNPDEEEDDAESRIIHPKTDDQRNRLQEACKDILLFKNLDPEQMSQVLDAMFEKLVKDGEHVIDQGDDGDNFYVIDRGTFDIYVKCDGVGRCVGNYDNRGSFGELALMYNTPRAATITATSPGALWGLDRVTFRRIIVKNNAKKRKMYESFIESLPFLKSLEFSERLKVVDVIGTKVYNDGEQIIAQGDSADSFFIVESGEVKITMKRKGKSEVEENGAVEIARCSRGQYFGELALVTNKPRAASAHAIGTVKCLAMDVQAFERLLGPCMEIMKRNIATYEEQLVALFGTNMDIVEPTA
# NR2E3 ag-1 = activates human photoreceptor nuclear receptor NR2E3; Q9Y5X4; GST-NR2E3/biotin-RetCOR TR-FRET, 1536-well; inhibition of corepressor binding, % at 4.78 µM; 320,000 compounds, 0.12% hits; AID 2300;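 active means percent inhibition above the cutoff of mean plus 3 SD of all tested compounds, set per screening campaign, cut at about 20% in these data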;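 further: 0% = DMSO wells and 100% = biotin wells as full block of FRET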
#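 System: GST-tagged NR2E3 plus biotinylated RetCOR corepressor; Buffer or medium: pH 7.5 Tris-based buffer; Probe or stimulus: RetCOR corepressor, biotinylated, 7 nM; Doses: compound at 4.8 µM, single dose; Schedule: 5 h incubation at 4 °C; Technique: time-resolved FRET; Evaluation: percent inhibition of TR-FRET ratio; Replication: one well per compound, singlicate testing.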
# NR1D1 modulator = modulates human Rev-erb alpha binding to DNA; activity, % at 10 µM; Rev-erbα–FITC-DNA binding, fluorescence polarization, 90 min; 370,000 compounds, 0.79% hits;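 active means activity above about 14%, limit read from the data; passing the limit was not always enough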;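 further: 0% = DMSO wells with 35 nM protein and 100% = DMSO wells with 750 nM protein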
# NR2E3 ag-2 = agonists of human NR2E3 nuclear receptor; Q9Y5X4; inhibition of corepressor binding, % at 3.98 µM; AID 602229; 360,000 compounds, 0.35% hits; CHO-S Gal4-NCOR/VP16-NR2E3 two-hybrid, luciferase;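 active means inhibition above the mean of all tested compounds plus 3 SD, cut at about 70% in these data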;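 further: 0% = DMSO with NR2E3 transfected cells and 100% = cells lacking NR2E3 construct; higher means lower luciferase signal from less NR2E3 corepressor binding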
# PG9 Ab binder = binds the HIV-1 gp120 antibody PG9; TR-FRET gp120-PG9 antibody binding; inhibition, % at 6.7 µM; 360,000 compounds, 0.43% hits; AID 624416; in the data active means inhibition above about 8.5%
# NR2E3 ag confirm = confirmation of human NR2E3 agonists; shares compounds with NR2E3 ag-2; 2,300 compounds, 51% hits; AID 624378; inhibition, % at 3.98 µM; CHO-S mammalian two-hybrid NR2E3-NCOR, luciferase luminescence;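 active means average inhibition above a cutoff equal to the mean inhibition of all tested compounds plus one SD, cut at about 70% in these data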;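 further: 0% = DMSO in NR2E3 cells and 100% = DMSO in cells lacking NR2E3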
# VP16 counter = GAL4-VP16 reporter inhibition in NR2E3 agonist counterscreen; shares compounds with NR2E3 ag-2; CHO-S GAL4-VP16 luciferase reporter, luminescence; inhibition, % at 3.98 µM; 2,300 compounds, 29% hits; AID 624379;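 active means mean inhibition above a cutoff equal to the average over all tested compounds plus one standard deviation, cut at about 70% in these data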;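 further: luciferase from a UAS reporter driven by GAL4-VP16 transactivation; 0% = DMSO with VP16-transfected cells and 100% = DMSO with cells lacking VP16; higher means less reporter light so more repression of VP16 activity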
# PG9 bind confirm = PG9 antibody binding, confirmed | shares compounds with PG9 Ab binder | TR-FRET PG9 antibody binding, biochemical | inhibition, % at 6.7 µM | 1,500 compounds, 90% hits; in the data active means inhibition above about 9%
# PGV04 Ab binding = PGV04 control antibody binding, counter-screen. shares compounds with PG9 Ab binder. TR-FRET PGV04 antibody-gp120 binding, biochemical. inhibition, % at 6.7 µM. 1,500 compounds, 95% hits. AID 651604; in the data active means inhibition above about 9.5%
# PG9 bind DR = small molecules binding HIV-1 gp120 antibody PG9; 95 tested, under 10 active; TR-FRET PG9 antibody-gp120 binding inhibition; shares compounds with PG9 Ab binder; IC50, µM; in the data active means IC50 below about 10 µM
# PGV04 DR counter = PGV04 binding, dose response counter-screen; shares compounds with PG9 Ab binder; TR-FRET binding to control antibody PGV04; IC50, µM; 95 compounds, 20% hits; AID 651937
# PG126 binding DR = PG126 binding, dose response counter-screen; TR-FRET binding to antibody PG126, counterscreen; AID 651939; shares compounds with PG9 Ab binder; 95 compounds, 20% hits; IC50, µM
# Rev-erbA confirm = confirmation of modulators of human Rev-erb alpha DNA binding | 3,000 compounds, 61% hits | Rev-erb alpha FITC-DNA binding, fluorescence polarization, 90 min | activation, % at 25 µM | shares compounds with NR1D1 modulator | AID 1259319;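 active means activation at or above a set limit, or at least 3 SD above the negative control mean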;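 further: 0% = 35 nM protein with DMSO and 100% = 750 nM protein high control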
# An asterisk follows results filed as active; i = inactive; / = no result shown; ! = repeats disagree. An excerpt weighted towards active compounds, which were near 1.6% of everything screened. Unless noted, no stated cut-off is given here; in the data, active means IC50 below about 9 µM; inactive means the rest.
SMILES,PKA-R1A act,PKA-R2B activ,NR2E3 ag-1,NR1D1 modulator,NR2E3 ag-2,PG9 Ab binder,PG9 bind confirm,PGV04 Ab binding,others
CN=C1S/C(=C/c2cc(C)n(Cc3ccccc3)c2C)C(=O)N1C,/,/,/,2,/,/,/,/,
CC(=O)Nc1ccc(NC(=O)c2cc(S(=O)(=O)N3CCCCC3)ccc2N2CCOCC2)cc1,-11,1,/,-5,-4,-2,/,/,
CC(C)c1nnc(NC(=O)c2ccc3ccccc3c2)s1,-16,3,6,8,-51,11*,18*,32*,
O=S1(=O)c2ccc(Br)cc2OC[C@@H](Cc2ccccc2)N1Cc1cn(CCC2OCCCO2)nn1,/,/,/,-6,/,/,/,/,
S=c1[nH]nc(-c2ccccn2)n1/N=C/c1ccc(-c2ccccc2Br)o1,0,-8,/,-2,8,15*,8,25*,
CC1CCN(C(=O)c2ncn3c2c(=O)[nH]c2ccc(Br)cc23)CC1,-6,3,/,6,3,9.1*,14*,18*,
Brc1ccc(-c2nn3c(-c4ccco4)nnc3s2)o1,-7,-6,-2,-12,-18,16*,20*,37*,
COc1ccc2cc(C#N)c(SCC(=O)Nc3nonc3C)nc2c1,5,-3,1,67*,-18,25*,33*,62*,Rev-erbA confirm=27*
COCCCNC(=S)N1CCN(c2nc(-c3ccc(Cl)cc3)cs2)CC1,-11,-3,/,1,65,0,/,/,NR2E3 ag confirm=73*;VP16 counter=53
Cn1cc(C2NC(=O)c3ccccc3N2)c2ccccc21 (configuration not stated),-7,-1,/,25*,-70,20*,9.9*,22*,Rev-erbA confirm=18*
Cc1ccc(S(=O)(=O)N2[C@@H](c3ccc(Cl)c(Cl)c3)C(C(=O)O)=C[C@H]2C(C)(C)C)cc1,-2,-12,/,/,62,/,/,/,NR2E3 ag confirm=41;VP16 counter=34
CCCCn1c(SCC(=O)NCc2ccccc2)nc2ccc(N3CCOCC3)cc2c1=O,-6,3,0,-1,-22,19*,35*,56*,
C=CC[C@]12C[C@@]3(O[C@H](c4ccc(C(F)(F)F)cc4)N=C3C[C@H](c3ccc(OC)cc3)[C@H]1C)N(Cc1ccncc1)C2=O,/,/,/,-3,/,-1,/,/,
CC(OC(=O)c1cc(Br)ccc1O)C(=O)NCc1ccc2c(c1)OCO2 (configuration not stated),4,3,-2,35*,14,20*,33*,69*,Rev-erbA confirm=23*
Cc1nc(SCC(N)=O)[nH]c(=O)c1C,/,/,/,0,/,/,/,/,
COc1ccc(C(C(=O)NCC2CCCO2)N(C(=O)CNC(=O)c2ccco2)c2ccccc2)cc1OC (configuration not stated),7,4,3,7,-34,0,/,/,
CC1CCCCN1C(=O)COC(=O)CNC(=O)c1sc2ccccc2c1Cl (configuration not stated),-16,-24,5,3,7,3,/,/,
COc1ccc(C(=O)N2CCN(c3ccc(NC(=O)Cc4ccccc4)cc3)CC2)cc1,0,-5,-2,3,-19,-1,/,/,
CCOC(=O)CC[C@@H]1CC[C@]2(CCCN(C(=O)C3CCCC3)C2)O1,/,/,/,-1,/,/,/,/,
Cc1cccc(-n2ncc3c(N(CCO)CCO)ncnc32)c1,1,8,3,-3,-116,1,/,/,
COCc1cc(=O)n2[nH]c(C)c(-c3ccc(Cl)cc3)c2n1,-1,0,/,-8,51,-4,/,/,NR2E3 ag confirm=42;VP16 counter=35
C#CCNC(=O)C[C@@H]1C[C@@](CCC(=O)OCC)(C(=O)OCC)C2=CCCCN2C1=O,/,/,/,-5,/,/,/,/,
Cc1ccc(/C=C2\SC(=S)N(CCC(=O)NNC(=O)c3ccccc3O)C2=O)cc1,7,6,3,-2,-16,-2,/,/,
CN(C)c1ccc(/C=C/c2ccc3c4ccccc4ccc3[n+]2-c2ccccc2)cc1,13,12,/,-8,101*,-50,/,/,NR2E3 ag confirm=99*;VP16 counter=90*
Cc1ccc(OCCn2c(NC(=O)c3ccco3)nc3ccccc32)cc1,6,-2,-2,30*,-2,19*,17*,25*,Rev-erbA confirm=13
SMILES,PKA-R1A act,PKA-R2B activ,NR2E3 ag-1,NR1D1 modulator,NR2E3 ag-2,PG9 Ab binder,PG9 bind confirm,PGV04 Ab binding,others
Cc1ccc2nc(-c3cc(-c4ccccc4)no3)cn2c1,-19,9,-19,37*,-153,23*,29*,28*,PG9 bind DR=>67;PGV04 DR counter=i;PG126 binding DR=>67;Rev-erbA confirm=19*
Cc1nc(NC(=O)C2CC2)sc1C(=O)Nc1ccc(Br)cc1,0,-1,3,38*,16,14*,14*,15*,Rev-erbA confirm=27*
COCc1cc(C)nc(Nc2ccc(C)c(C)c2)c1C#N,-4,0,10,25*,-28,31*,29*,46*,Rev-erbA confirm=11
COc1ccc(S[C@]2(C(=O)N(C)C)CC(=O)N(C(=O)c3ccccc3)[C@@H]2c2ccc(OC)cc2)cc1,/,/,/,0,/,/,/,/,
Cc1c(C(=O)Nc2nccs2)oc2ccc(Br)cc12,2,2,/,13,-199,10*,12*,15*,
Cc1cc(/C=N/n2cnnc2)c(C)n1-c1ccc(Cl)cc1,-7,2,3,10,1,0,/,/,
C=CCn1c(O)c(N=NC(=S)Nc2ccccc2C)c2cc(S(=O)(=O)N3CCOCC3)ccc21,-17,-2,1,1,63,-1,/,/,NR2E3 ag confirm=23;VP16 counter=26
Cc1sc2ncnc(SCC(=O)NC(=O)c3cccn3C)c2c1C,-5,-7,-112,39*,2,53*,55*,66*,Rev-erbA confirm=25*
